The source made the active and inactive calls. The calls are words filed in the database; no cut-off is given here.

Among the data in ChEMBL document CHEMBL4270598, “Synthesis and discovery of a drug candidate for treatment of idiopathic pulmonary fibrosis through inhibition of TGF-β1 pathway” (Eur J Med Chem, 2018) are inhibition and Activity values, retold here.

Assay [1] deals with Transforming growth factor beta-1 proprotein (Mus musculus) (UniProt P04202). Briefly: Inhibition of TGF-beta1 in mouse Mlg cells assessed as decrease in cell viability at 10 uM after 24 hrs by MTT assay. The format is cell-based. Summed up:
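Mlg cells exposed to TGF-β1 (5 ng/mL) with or without compound at 10 µM for 24 h; DMSO-treated cells served as control. MTT added for 4 h, then DMSO, and absorbance read. Viability normalized to control as 100%. Triplicate.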

The target is the same in assay [2]. Briefly: Inhibition of TGF-beta1 in mouse Mlg cells assessed as reduction in Col1a1 mRNA expression level at 10 uM after 24 hrs by qRT-PCR method. The format is cell-based. An outline of the steps: (§1)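 Mlg lung fibroblasts treated with or without TGF-β1 (5 ng/mL) plus compound at 10 µM for 24 h. α-SMA, Col1a1 and Fn1 mRNA measured by real-time PCR with β-actin reference primers. n=3.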

Assay [3] has as its target T1, Transforming growth factor beta-1 proprotein/Mothers against decapentaplegic homolog 3 (Mus musculus) (UniProt P04202+Q8BUN5). Briefly: Inhibition of TGF-beta1/smad3 signaling pathway in mouse NIH/3T3 cells at 10 uM after 18 hrs by CAGA-luciferase reporter gene assay relative to control. The format is cell-based. An outline of the steps: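 CAGA12-luciferase stably transfected NIH3T3 cells plated overnight. Treated with TGF-β1 (5 ng/mL) with or without compound at 10 µM in DMEM containing 0.1% FBS for 18 h. Lysate luminescence integrated over the first 20 s. Inhibition ratio calculated from TGF-β1-stimulated signal of treated versus control wells; mean of three independent experiments.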

Assay [4] deals with Transforming growth factor beta-1 proprotein (Mus musculus) (UniProt P04202). Briefly: Inhibition of TGF-beta1 in mouse Mlg cells assessed as reduction in cell migration at 10 uM after 24 hrs by wound healing based light microscopy. Summed up:
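Confluent Mlg monolayers scratched to a 100-µm wound. Cells then cultured in serum-free medium with or without TGF-β1 (5 ng/mL) and compound at 10 µM. Light-microscope images taken at 0, 12 and 24 h; wound area expressed relative to the initial scratch.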

The target of assay [5] is T1, Transforming growth factor beta-1 proprotein/Mothers against decapentaplegic homolog 3 (Mus musculus). Put plainly: Inhibition of TGF-beta1/smad3 signaling pathway in mouse NIH/3T3 cells at 5 to 40 uM after 18 hrs by CAGA-luciferase reporter gene assay. The assay is classed as cell-based. Summed up: (§2)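 CAGA12-luciferase NIH3T3 cells stimulated with TGF-β1 (5 ng/mL) in 0.1% FBS DMEM alongside compound at 5, 10, 20 and 40 µM for 18 h. Lysate luciferase read over the first 20 s. Triplicate.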

In assay [6] the test system is Mus musculus. Briefly: In vivo inhibition of TGF-beta1/smad3 signaling pathway in bleomycin-induced pulmonary fibrosis in C57BL/6 mouse model assessed as decrease in smad3 phosphorylation level in lung tissue at 100 mg/kg, po qd administered from day 7 to 14 by immunohistochemical analysis. The assay is classed as functional, organism-based. An outline of the steps:
(§3)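 Lungs from bleomycin-challenged C57BL/6 mice (2 U/kg intratracheal; 100 mg/kg daily, days 7-14) were paraffin-embedded and dewaxed. Citrate (0.01 M) microwave antigen retrieval, then 5% serum block. Primary antibodies overnight at 4 °C: α-SMA 1:200, collagen I 1:100, p-Smad3 1:50. Secondary antibody 1 h at room temperature, then hematoxylin counterstain and microscopy.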

Assay [7] deals with T1, Transforming growth factor beta-1 proprotein/Mothers against decapentaplegic homolog 3 (Mus musculus). Briefly: Inhibition of TGF-beta1/smad3 signaling pathway in mouse NIH/3T3 cells assessed as decrease in ECM production at 10 uM after 24 hrs. The assay is classed as cell-based.
Assay [8] has the same target. Put plainly: Inhibition of TGF-beta1/smad3 signaling pathway in mouse NIH/3T3 cells at 40 uM after 18 hrs by CAGA-luciferase reporter gene assay. The assay is classed as cell-based. Summed up: as §2
Assay [9] shares this target. Briefly: Inhibition of TGF-beta1/smad3 signaling pathway in mouse NIH/3T3 cell extract assessed as decrease in Smad3 phosphorylation at 10 uM after 30 mins by Western blot analysis. The assay is classed as protein assay.
Assay [10] shares this target. Put plainly: Inhibition of TGF-beta1/smad3 signaling pathway in mouse NIH/3T3 cell extract assessed as decrease in alpha-SMA protein expression at 10 uM after 24 hrs by Western blot analysis.
In assay [11] the test system is Mus musculus. Put plainly: In vivo inhibition of TGF-beta1/smad3 signaling pathway in bleomycin-induced pulmonary fibrosis in C57BL/6 mouse model assessed as decrease in Col1 protein expression level in lung tissue at 100 mg/kg, po qd administered from day 7 to 14 by Western blot analysis. The assay is classed as functional, organism-based.
For assay [12], the system named is Mus musculus. Put plainly: Antifibrotic activity in bleomycin-induced pulmonary fibrosis in C57BL/6 mouse model assessed as fibrotic area in lungs at 100 mg/kg, po qd administered from day 7 to 14 by hematoxylin-eosin staining based fluorescence microscopy. The assay is classed as functional. Summed up:
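Male C57BL/6 mice (7-8 weeks, n=5/group) given intratracheal bleomycin 2 U/kg under chloral hydrate anaesthesia. Dosing at 100 mg/kg daily from day 7 to day 14, sacrifice at day 14. Left lungs formalin-fixed, paraffin-embedded, 5 µm sections HE-stained. Fibrosis ratio taken as fibrotic-region pixels over total lung pixels.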

In assay [13] the test system is Mus musculus. Briefly: In vivo inhibition of TGF-beta1/smad3 signaling pathway in bleomycin-induced pulmonary fibrosis in C57BL/6 mouse model assessed as decrease in alpha-SMA level in lung tissue at 100 mg/kg, po qd administered from day 7 to 14 by immunohistochemical analysis. The format is functional, organism-based. Summed up: as §3
For assay [14], the system named is Mus musculus. Briefly: In vivo inhibition of TGF-beta1/smad3 signaling pathway in bleomycin-induced pulmonary fibrosis in C57BL/6 mouse model assessed as decrease in Col1 level in lung tissue at 100 mg/kg, po qd administered from day 7 to 14 by immunohistochemical analysis. The format is functional, organism-based. An outline of the steps:
as §3

In assay [15] the test system is Mus musculus. Put plainly: Antifibrotic activity in bleomycin-induced pulmonary fibrosis in C57BL/6 mouse model assessed as decrease in collagen content in lung at 100 mg/kg, po qd administered from day 7 to 14 by spectrophotometric method. The assay is classed as functional, organism-based. Summed up:
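Bleomycin model as above: 2 U/kg intratracheal in male C57BL/6 mice, 100 mg/kg daily from day 7 to day 14. Right lungs collected at day 14, dried and acid-hydrolysed, filtered, and pH adjusted to 6.5-8.0. Hydroxyproline then measured by chloramine-T spectrophotometry.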

Assay [16] has as its target Transforming growth factor beta-1 proprotein (Mus musculus) (UniProt P04202). Put plainly: Inhibition of TGF-beta1 in mouse Mlg cells assessed as reduction in alpha-SMA mRNA expression level at 10 uM after 24 hrs by qRT-PCR method. The assay is classed as cell-based. Summed up: as §1
The target is the same in assay [17]. Briefly: Inhibition of TGF-beta1 in mouse Mlg cells assessed as reduction in fibronectin mRNA expression level at 10 uM after 24 hrs by qRT-PCR method. The format is cell-based. Summed up: as §1

Sequence of Transforming growth factor beta-1 proprotein (Mus musculus) (P04202 whole entry): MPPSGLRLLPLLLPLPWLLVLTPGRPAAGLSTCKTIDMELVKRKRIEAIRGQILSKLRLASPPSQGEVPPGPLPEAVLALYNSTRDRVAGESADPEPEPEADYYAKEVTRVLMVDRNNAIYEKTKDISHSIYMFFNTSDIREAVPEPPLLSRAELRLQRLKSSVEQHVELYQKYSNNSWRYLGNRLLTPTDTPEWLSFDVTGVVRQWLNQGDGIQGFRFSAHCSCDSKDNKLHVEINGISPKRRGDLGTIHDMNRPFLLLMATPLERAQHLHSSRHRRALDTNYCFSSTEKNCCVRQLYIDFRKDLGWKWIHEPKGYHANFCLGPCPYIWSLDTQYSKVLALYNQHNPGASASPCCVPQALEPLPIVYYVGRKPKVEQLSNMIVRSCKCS
T1 sequence (P04202 279-390 limits assumed): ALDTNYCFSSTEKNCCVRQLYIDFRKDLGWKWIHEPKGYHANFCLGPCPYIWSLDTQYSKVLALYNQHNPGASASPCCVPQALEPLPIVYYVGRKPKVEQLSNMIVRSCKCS
T1 sequence (Q8BUN5 2-425 partner limits assumed): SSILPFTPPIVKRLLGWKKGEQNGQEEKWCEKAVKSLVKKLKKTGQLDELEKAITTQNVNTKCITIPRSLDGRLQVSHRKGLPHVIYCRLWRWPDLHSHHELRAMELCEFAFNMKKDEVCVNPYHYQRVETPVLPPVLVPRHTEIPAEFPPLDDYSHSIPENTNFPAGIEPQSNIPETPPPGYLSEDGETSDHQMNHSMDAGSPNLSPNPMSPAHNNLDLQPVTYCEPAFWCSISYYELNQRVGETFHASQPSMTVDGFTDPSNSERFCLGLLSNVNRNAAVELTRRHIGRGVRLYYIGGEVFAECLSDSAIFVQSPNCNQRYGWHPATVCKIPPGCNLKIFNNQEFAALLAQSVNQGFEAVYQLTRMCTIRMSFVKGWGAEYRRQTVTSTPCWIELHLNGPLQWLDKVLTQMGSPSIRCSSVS

For `C=C1C(=O)O[C@@H]2C[C@@]3(C)CC[C@@H](OC(=O)/C=C/C(=O)OCC)[C@]4(CO4)[C@@H]3C[C@H]12`, the inhibition result in assay [1], in assay [2] and in [4] was “Active” each time. In addition, the inhibition in [3] came to 71.3%.

For the compound `C=C1C(=O)O[C@@H]2C[C@@]3(C)CC[C@@H](OC(=O)/C=C/CCC)[C@]4(CO4)[C@@H]3C[C@H]12`, the inhibition in assay [3] turned out to be 13.5%.

For `C=C1C(=O)O[C@@H]2C[C@@]3(C)CC[C@@H](OC(=O)C4CC4)C(=C)[C@@H]3C[C@H]12`, the inhibition in assay [3] came to 4.63%.

In the case of `C=C1[C@H](O)CC[C@]2(C)C[C@H]3OC(=O)[C@@H](CN(C)C)[C@H]3C[C@@H]12`, the inhibition result in [5] is “Active”.

On to `C=C1C(=O)O[C@@H]2C[C@@]3(C)CC[C@@H](OC(=O)[C@@H](NC(=O)OC(C)(C)C)C(C)C)C(=C)[C@@H]3C[C@H]12`, for which the inhibition in assay [3] came to 22%.

For `C=C1C(=O)O[C@@H]2C[C@@]3(C)CCC(=O)C(=C)[C@@H]3C[C@H]12`, the inhibition in [3] stood at 2.24%.

`C=C1C(=O)O[C@@H]2C[C@@]3(C)CC[C@@H](OC(C)=O)C(=C)[C@@H]3C[C@H]12`: in assay [3], the inhibition is 6.58%.

For the compound `C=C1C(=O)O[C@@H]2C[C@@]3(C)CC[C@@H](OC(=O)CCCCCCC)[C@]4(CO4)[C@@H]3C[C@H]12`, the inhibition in [3] is -7.65%.

As for `C=C1C(=O)O[C@@H]2C[C@@]3(C)CC[C@@H](OC(=O)C4=CCCCC4)[C@]4(CO4)[C@@H]3C[C@H]12`, in assay [3], the inhibition was 34.8%. Also, the inhibition result in assay [4] is “inactive”.

On to `C#CCCCC(=O)O[C@@H]1CC[C@]2(C)C[C@H]3OC(=O)C(=C)[C@H]3C[C@H]2[C@@]12CO2`, for which the inhibition in assay [3] was 6.65%.

As to `C=C1C(=O)O[C@@H]2C[C@@]3(C)CC[C@@H](OC(=O)c4ccccc4)[C@]4(CO4)[C@@H]3C[C@H]12`, the inhibition in assay [3] was 26.7%.

Regarding `CCOC(=O)/C=C/C(=O)O[C@@H]1CC[C@]2(C)C[C@H]3OC(=O)[C@@H](CN(C)C)[C@H]3C[C@H]2[C@@]12CO2.O=C(O)/C=C/C(=O)O`, the inhibition entry (in the assay on Mus musculus [6]; in assay [7]; in [8]; in [9]; in [10]; in the assay on Mus musculus [11]) was “Active” each time. For the same compound, the inhibition result with Mus musculus [13] and in the assay on Mus musculus [14] was “Active” throughout. Further, in the assay with Mus musculus [12], the Activity is 53.5%. Besides, the result with Mus musculus [15] was Active.

`C=C1C(=O)O[C@@H]2C[C@@]3(C)CC[C@@H](O)[C@]4(CO4)[C@@H]3C[C@H]12`: the inhibition result in assay [16], in assay [1], in assay [17], in [2] and in [4] was “Active” in each case. Further, in [3], the inhibition came to 46%.

For the compound `C=C1C(=O)O[C@@H]2C[C@@]3(C)CC[C@@H](OC(C)=O)[C@]4(CO4)[C@@H]3C[C@H]12`, the inhibition in [3] is -2.36%.

Regarding `C=C1C(=O)O[C@@H]2C[C@@]3(C)CC[C@@H](OC(=O)CP(=O)(OCC)OCC)[C@]4(CO4)[C@@H]3C[C@H]12`, the inhibition in assay [3] is 3.67%.

On to `C=C1C(=O)O[C@@H]2C[C@@]3(C)CC[C@@H](O[Si](C)(C)C(C)(C)C)C(=C)[C@@H]3C[C@H]12`, for which the inhibition in [3] was determined as 27.8%.

As to `CN(C)C[C@@H]1C(=O)O[C@@H]2C[C@@]3(C)CC[C@@H](OC(=O)C4=CCCCC4)[C@]4(CO4)[C@@H]3C[C@H]12`, in assay [5], the inhibition entry is “Active”.

On to `C=C1C(=O)O[C@@H]2C[C@@]3(C)CCC[C@]4(CO4)[C@@H]3C[C@H]12`, for which, in assay [3], the inhibition came out at 3.08%.

Regarding `C=C1C(=O)O[C@@H]2C[C@@]3(C)CC[C@@H](O)C(=C)[C@@H]3C[C@H]12`, the inhibition result in [1], in [17], in assay [2] and in [4] was “Active” each time. Besides, the inhibition in [3] was found to be 61.9%.

With `C=C1C(=O)O[C@@H]2C[C@@]3(C)CCC[C@H](C)[C@@]34O[C@H]4[C@H]12`, the inhibition result in assay [16], in assay [1], in [17], in [2] and in [4] was “Active” each time. For the same compound, the inhibition in assay [3] was 77.7%.

For `C=C1C(=O)O[C@@H]2C[C@@]3(C)CC[C@@H](OC(=O)[C@@H](NC(=O)OC(C)(C)C)C(C)C)[C@]4(CO4)[C@@H]3C[C@H]12`, the inhibition in assay [3] came to 17.1%.
